Assay results: ChEMBL document CHEMBL2146441, “2,6-Disubstituted imidazo[2,1-b][1,3,4]thiadiazoles: search for anticancer agents” (2012)

Tests used:
Assay type in all cases: functional
[1] = test system: SW-620; assay: Cytotoxicity against human SW620 cells assessed as cell growth at 10^-4 M after 48 hrs by SRB assay; conditions: SW-620, 48 h, read-out: Activity
[2] = test system: HCC 2998; assay: Cytotoxicity against human HCC2998 cells assessed as cell growth at 10^-6 M after 48 hrs by SRB assay; conditions: HCC 2998, 48 h, read-out: Activity
Method in brief: (§1)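 NCI-60 five-dose screen. Cells were grown in RPMI 1640 with 5% FBS and seeded at 5000–40,000 cells/well according to doubling time. They were pre-incubated 24 h at 37 °C in 5% CO₂, and time-zero (Tz) plates were TCA-fixed at drug addition. Five 10-fold dilutions of DMSO stock were applied for 48 h. Read-out was SRB staining, 515 nm absorbance, with percent growth calculated versus Tz and untreated control.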

[3] = test system: U-251; assay: Cytotoxicity against human U251 cells assessed as cell growth at 10^-4 M after 48 hrs by SRB assay; conditions: U-251, 48 h, read-out: Activity
[4] = test system: CAKI-1; assay: Cytotoxicity against human Caki1 cells assessed as cell growth at 10^-5 M after 48 hrs by SRB assay; conditions: CAKI-1, 48 h, read-out: Activity
Method in brief: (§2)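 NCI-60 screen: lines kept in RPMI 1640 with 5% FBS, seeded at 5000–40,000 cells/well by doubling time, preincubated 24 h at 37 °C in 5% CO2. Time-zero plates TCA-fixed at drug addition. DMSO stocks diluted in medium, 48 h exposure. Fixation in cold TCA (final 10% adherent, 16% suspension), 0.4% SRB stain, solubilised in 10 mM Tris base, A515. Percent growth computed against control and time-zero.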

[5] = test system: BT-549; assay: Growth inhibition of human BT549 cells after 48 hrs by SRB assay; conditions: BT-549, 48 h; for CC50: read-out: LC50 (the source's name)
Method in brief: (§3)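 Same 48 h NCI-60 five-dose SRB protocol. Adherent lines were fixed with cold TCA at 10% final; suspension lines such as CCRF-CEM were fixed with 16% final TCA. Stain was 0.4% SRB in 1% acetic acid for 10 min, solubilized in 10 mM Tris base and read at 515 nm. GI50 came from log concentration–growth curves, solving [(Ti−Tz)/(C−Tz)]×100 = 50.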

[6] = test system: MOLT-4; assay: Cytotoxicity against human MOLT4 cells assessed as cell growth at 10^-5 M after 48 hrs by SRB assay; conditions: MOLT-4, 48 h, read-out: Activity
[7] = test system: SN12C; assay: Cytotoxicity against human SN12C cells assessed as cell growth at 10^-8 M after 48 hrs by SRB assay; conditions: read-out: Activity
[8] = test system: RXF 393; assay: Cytotoxicity against human RXF393 cells assessed as cell growth at 10^-8 M after 48 hrs by SRB assay; conditions: RXF 393, 48 h, read-out: Activity
[9] = test system: HOP-62; assay: Growth inhibition of human HOP62 cells after 48 hrs by SRB assay; conditions: HOP-62, 48 h
Method in brief: (§4)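 Adherent NCI-60 lines grown in RPMI 1640 with 5% FBS, seeded at 5000–40,000 cells/well, and preincubated 24 h at 37 °C, 5% CO2. Compound, stocked in DMSO, given either once at 10^-5 M or at five 10-fold dilutions for 48 h. Cells fixed with cold TCA (final 10%), stained with 0.4% SRB, and read at 515 nm. GI50 taken as 50% reduction in net protein increase versus time-zero and control plates.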

[10] = test system: OVCAR-4; assay: Cytotoxicity against human OVCAR4 cells assessed as cell growth at 10^-4 M after 48 hrs by SRB assay; conditions: OVCAR-4, 48 h, read-out: Activity
[11] = test system: SN12C; assay: Cytotoxicity against human SN12C cells assessed as cell growth at 10^-7 M after 48 hrs by SRB assay; conditions: read-out: Activity
[12] = test system: SNB-75; assay: Cytotoxicity against human SNB75 cells assessed as cell growth at 10^-8 M after 48 hrs by SRB assay; conditions: SNB-75, 48 h, read-out: Activity
[13] = test system: SR; assay: Cytotoxicity against human SR cells assessed as cell growth at 10^-4 M after 48 hrs by SRB assay; conditions: read-out: Activity
[14] = test system: HOP-62; assay: Cytotoxicity against human HOP62 cells assessed as cell growth at 10^-4 M after 48 hrs by SRB assay; conditions: HOP-62, 48 h, read-out: Activity; method in brief: as §1
[15] = test system: U-251; assay: Cytotoxicity against human U251 cells assessed as cell growth at 10^-6 M after 48 hrs by SRB assay; conditions: U-251, 48 h, read-out: Activity
[16] = test system: 786-0; assay: Cytotoxicity against human 786-0 cells assessed as cell growth at 10^-7 M after 48 hrs by SRB assay; conditions: 786-0, 48 h, read-out: Activity; method in brief: as §2
[17] = test system: HOP-92; assay: Cytotoxicity against human HOP92 cells assessed as cell growth at 10^-8 M after 48 hrs by SRB assay; conditions: HOP-92, 48 h, read-out: Activity; method in brief: as §1
[18] = test system: A549; assay: Growth inhibition of human A549 cells after 48 hrs by SRB assay; conditions: A549, 48 h; for CC50: read-out: LC50 (the source's name); method in brief: as §3
[19] = test system: HOP-62; assay: Cytotoxicity against human HOP62 cells assessed as cell growth at 10^-5 M after 48 hrs by SRB assay; conditions: HOP-62, 48 h, read-out: Activity; method in brief: as §1
[20] = test system: COLO; assay: Cytotoxicity against human COLO […] cells assessed as cell growth at 10^-8 M after 48 hrs by SRB assay; conditions: read-out: Activity; method in brief: as §2
[21] = test system: SK-MEL-28; assay: Cytotoxicity against human SK-MEL-28 cells assessed as cell growth at 10^-8 M after 48 hrs by SRB assay; conditions: SK-MEL-28, 48 h, read-out: Activity
[22] = test system: EKVX; assay: Growth inhibition of human EKVX cells after 48 hrs by SRB assay; method in brief: as §4
[23] = test system: HL-60; assay: Cytotoxicity against human HL60 cells assessed as cell growth at 10^-6 M after 48 hrs by SRB assay; conditions: HL-60, 48 h, read-out: Activity; method in brief: as §1
[24] = Cytotoxicity against human Hs 578T cells assessed as cell growth at 10^-5 M after 48 hrs by SRB assay; conditions: read-out: Activity; method in brief: as §1
[25] = test system: MDA-MB-231; assay: Cytotoxicity against human MDA-MB-231 cells assessed as cell growth at 10^-4 M after 48 hrs by SRB assay; conditions: MDA-MB-231, 48 h, read-out: Activity
[26] = test system: TK-10; assay: Growth inhibition of human TK10 cells after 48 hrs by SRB assay; conditions: TK-10, 48 h; for CC50: read-out: LC50 (the source's name); method in brief: as §4
[27] = Growth inhibition of human Hs 578T cells after 48 hrs by SRB assay; method in brief: as §4
[28] = Cytotoxicity against human NCI-ADR-RES cells assessed as cell growth at 10^-8 M after 48 hrs by SRB assay; conditions: read-out: Activity
[29] = test system: SK-MEL-28; assay: Cytotoxicity against human SK-MEL-28 cells assessed as cell growth at 10^-5 M after 48 hrs by SRB assay; conditions: SK-MEL-28, 48 h, read-out: Activity
[30] = test system: ACHN; assay: Cytotoxicity against human ACHN cells assessed as cell growth at 10^-8 M after 48 hrs by SRB assay; conditions: read-out: Activity; method in brief: as §2

Compound: COc1ccc(-c2nn3cc(-c4ccc(O)cc4O)nc3s2)cc1
- growth at 100 µM [1]: 6%
- growth at 1 µM [2]: 78%
- growth at 100 µM [3]: -46%
- growth at 10 µM [4]: 8%
- GI50 [5]: 2.36 µM
- TGI [5]: 28.1 µM
- CC50 [5]: > 100 µM
- growth at 10 µM [6]: 20%
- growth at 0.01 µM [7]: 99%
- growth at 0.01 µM [8]: 99%
- GI50 [9]: 1.88 µM
- LC50 (concentration killing 50% of cells) [9]: > 100 µM
- TGI [9]: 5.17 µM
- growth at 100 µM [10]: -22%
- growth at 0.1 µM [11]: 93%
- growth at 0.01 µM [12]: 69%
- growth at 100 µM [13]: -35%
- growth at 100 µM [14]: -22%
- growth at 1 µM [15]: 77%
- growth at 0.1 µM [16]: 99%
- growth at 0.01 µM [17]: 73%
- GI50 [18]: 2.69 µM
- TGI [18]: > 100 µM
- CC50 [18]: > 100 µM
- growth at 10 µM [19]: -33%
- growth at 0.01 µM [20]: 104%
- growth at 0.01 µM [21]: 95%
- GI50 [22]: 1.95 µM
- LC50 (concentration killing 50% of cells) [22]: > 100 µM
- TGI [22]: 41.2 µM
- growth at 1 µM [23]: 74%
- growth at 10 µM [24]: -2%
- growth at 100 µM [25]: -19%
- GI50 [26]: 3.46 µM
- TGI [26]: 17.4 µM
- CC50 [26]: > 100 µM
- GI50 [27]: 1.92 µM
- LC50 (concentration killing 50% of starting cells) [27]: > 100 µM
- TGI [27]: 9.27 µM
- growth at 0.01 µM [28]: 101%
- growth at 10 µM [29]: 3%
- growth at 0.01 µM [30]: 103%

Compound: COc1ccc(-c2nn3cc(-c4cccc(N)c4)nc3s2)cc1
- growth at 100 µM [1]: -5%
- growth at 1 µM [2]: 84%
- growth at 100 µM [3]: -17%
- growth at 10 µM [4]: 2%
- GI50 [5]: 3.88 µM
- TGI [5]: 30.8 µM
- CC50 [5]: > 100 µM
- growth at 10 µM [6]: 21%
- growth at 0.01 µM [7]: 91%
- growth at 0.01 µM [8]: 90%
- GI50 [9]: 3.12 µM
- LC50 (concentration killing 50% of cells) [9]: 87.6 µM
- TGI [9]: 16.6 µM
- growth at 100 µM [10]: -34%
- growth at 0.1 µM [11]: 91%
- growth at 0.01 µM [12]: 70%
- growth at 100 µM [13]: 23%
- growth at 100 µM [14]: -54%
- growth at 1 µM [15]: 95%
- growth at 0.1 µM [16]: 105%
- growth at 0.01 µM [17]: 71%
- GI50 [18]: 5.84 µM
- TGI [18]: 27.5 µM
- CC50 [18]: > 100 µM
- growth at 10 µM [19]: 15%
- growth at 0.01 µM [20]: 103%
- growth at 0.01 µM [21]: 95%
- GI50 [22]: 1.01 µM
- LC50 (concentration killing 50% of cells) [22]: > 100 µM
- TGI [22]: 12.8 µM
- growth at 1 µM [23]: 60%
- growth at 10 µM [24]: 6%
- growth at 100 µM [25]: -35%
- GI50 [26]: 7.56 µM
- TGI [26]: 37.4 µM
- CC50 [26]: > 100 µM
- GI50 [27]: 2.33 µM
- LC50 (concentration killing 50% of starting cells) [27]: > 100 µM
- TGI [27]: 23.3 µM
- growth at 0.01 µM [28]: 100%
- growth at 10 µM [29]: 28%
- growth at 0.01 µM [30]: 106%
